Broadly, the pIC50 is the negative decadic logarithm of the IC50, by convention in mol/L. The inhibition is the drop in the measured response relative to a control, in per cent. The low end stands for a weak effect, the high end for a strong effect.

Test [1] concerns HeLa. As to the kind of experiment: Cytotoxicity against human HeLa cells assessed as inhibition of cell growth after 48 hrs by MTT assay. The format is functional, cell-based. (Formazan colour is commonly taken as a measure of viable cells.)
For another test, the system named is HCT-116. Nature of the test: Cytotoxicity against human HCT116 cells assessed as inhibition of cell growth after 48 hrs by MTT assay. The format is functional, cell-based. The following applies: HCT-116, 48 h.
Another test relates to MCF7. As to the kind of experiment: Cytotoxicity against human MCF7 cells assessed as inhibition of cell growth after 48 hrs by MTT assay. The following applies: MCF7, 48 h. The format is functional, cell-based.
A further test has as its system HEK293. Nature of the test: Cytotoxicity against HEK293 cells assessed as inhibition of cell growth after 48 hrs by MTT assay. The following applies: Homo sapiens, HEK293, 48 h. It is filed as cell-based.
For another test, the system named is HT-29. As to the kind of experiment: Cytotoxicity against human HT-29 cells assessed as inhibition of cell growth after 48 hrs by MTT assay. It is filed as functional, cell-based. To be noted: HT-29, 48 h.
Another test deals with Tubulin (Homo sapiens) (UniProt P68371+Q9H4B7+P0DPH7+P68366+Q13509+Q71U36+P04350+Q3ZCM7+P07437+P68363+Q9BQE3+Q6PEY2+Q13885+Q9BVA1+Q9BUF5). Nature of the test: Inhibition of tubulin (unknown origin) polymerization at 10 uM relative to control. It is filed as protein-complex assay. An outline of the steps:
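Tubulin polymerization inhibition measured with compound at a final concentration of 10 μM, expressed as percent inhibition.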

In the next test the target is Tubulin. As to the kind of experiment: Inhibition of tubulin (unknown origin) polymerization. It is filed as protein-complex assay, Homo sapiens.
The test system of test [2] is HeLa. Nature of the test: Cell cycle arrest in human HeLa cells assessed as accumulation at G2/M phase at 0.5 uM after 48 hrs by propidium iodide staining based flow cytometry (reference value: 12.91%). The format is functional.
Test [3] deals with HeLa. As to the kind of experiment: Cell cycle arrest in human HeLa cells assessed as accumulation at S phase at 0.25 uM after 48 hrs by propidium iodide staining based flow cytometry (reference value: 20.31%). The format is functional. For orientation: A flow cytometer gives signals particle by particle.
Test [4] concerns HeLa. Nature of the test: Cell cycle arrest in human HeLa cells assessed as accumulation at G2/M phase after 48 hrs by propidium iodide staining based flow cytometry. It is filed as functional.
Test [5] deals with HeLa. As to the kind of experiment: Cell cycle arrest in human HeLa cells assessed as accumulation at G2/M phase at 0.25 uM after 48 hrs by propidium iodide staining based flow cytometry (reference value: 12.91%). The format is functional.
Test [6] relates to HeLa. Nature of the test: Cell cycle arrest in human HeLa cells assessed as accumulation at G0/G1 phase at 0.5 uM after 48 hrs by propidium iodide staining based flow cytometry (reference value: 66.77%). It is filed as functional.
The test system of test [7] is HeLa. Nature of the test: Cell cycle arrest in human HeLa cells assessed as accumulation at S phase at 0.5 uM after 48 hrs by propidium iodide staining based flow cytometry (reference value: 20.31%). The format is functional.
In test [8] the test system is HeLa. Nature of the test: Cell cycle arrest in human HeLa cells assessed as accumulation at G0/G1 phase at 0.25 uM after 48 hrs by propidium iodide staining based flow cytometry (reference value: 66.77%). It is filed as functional.

SMILES strings stand for the structures. pIC50: −log10 of the molar value. A value given as a limit tells only on which side of the number the result lay.

For the compound `COc1cc(-c2nnc(SCC(=O)Nc3ccc(C)cc3F)n2N)cc(OC)c1OC`, the pIC50 in the test on HeLa [1] is 7.40; in the test on HCT-116, under 4.00; in the test with MCF7 it was under 4.00; in the test on HEK293, 4.21; in the test on HT-29 it was 6.89.

`COc1cc(-c2nnc(SCC(=O)Oc3ccc(C)cc3)n2N)cc(OC)c1OC`: the pIC50 in the test on HeLa [1], in the test on HCT-116, in the test on MCF7 and in the test with HT-29 was under 4.00 in each case.

For the compound `COc1cc(-c2nnc(SCC(=O)Nc3ccc(C(C)(C)C)cc3)n2N)cc(OC)c1OC`, the pIC50 with HeLa [1] was 4.30; in the test with HCT-116 it was under 4.00; in the test on MCF7 it was under 4.00; in the test on HT-29, under 4.00.

As for `COc1ccc(NC(=O)CSc2nnc(-c3cc(OC)c(OC)c(OC)c3)[nH]2)cc1`, the negative-log IC50 (pIC50) in the test with HeLa [1], with HCT-116, in the test with MCF7 and in the test on HT-29 was under 4.00 in each case.

Regarding `COc1ccc(NC(=O)CSc2nnc(-c3cc(OC)c(OC)c(OC)c3)n2N)cc1OC`, the pIC50 in the test on HeLa [1] is 4.27; with HCT-116, under 4.00; in the test with MCF7 it was under 4.00; with HT-29 it was under 4.00.

For the compound `COc1cccc(NC(=O)CSc2nnc(-c3cc(OC)c(OC)c(OC)c3)n2N)c1`, the pIC50 was 4.28 in the test with MCF7 and 5.50 with HT-29.

As for `COc1ccc(NC(=O)CSc2nnc(-c3cc(OC)c(OC)c(OC)c3)n2N)cc1`, the pIC50 is 5.53 with HeLa [1], 4.21 with HCT-116, under 4.00 with MCF7 and 4.82 with HT-29. Further, on Tubulin (Homo sapiens), the inhibition was 24%.

Regarding `COc1cc(-c2nnc(SCC(=O)c3ccc(C)cc3)n2-n2cccc2)cc(OC)c1OC`, the pIC50 with HeLa [1], in the test with HCT-116, with MCF7 and in the test with HT-29 was under 4.00 in each case.

As for `COc1cccc(NC(=O)CSc2nnc(-c3cc(OC)c(OC)c(OC)c3)[nH]2)c1`, the pIC50 in the test with HeLa [1], in the test with HCT-116, in the test with MCF7 and in the test with HT-29 was under 4.00 in each case.

As to `COc1cc(-c2nnc(SCC(=O)Nc3c(C)cc(C)cc3C)n2N)cc(OC)c1OC`, the pIC50 in the test with HeLa [1] is 4.08; with HCT-116 it was under 4.00; in the test on MCF7, under 4.00; in the test on HT-29, under 4.00.

For the compound `CCc1ccc(NC(=O)CSc2nnc(-c3cc(OC)c(OC)c(OC)c3)[nH]2)cc1`, the pIC50 is 4.47 with HeLa [1], under 4.00 with HCT-116, under 4.00 in the test on MCF7 and under 4.00 with HT-29. This compound displayed an inhibition on Tubulin (Homo sapiens) of 11%.

For the compound `COc1ccc(/C=C\c2cc(OC)c(OC)c(OC)c2)cc1O` [COMBRETASTATIN A4], the pIC50 with HeLa [1] was 8.15; in the test with HT-29, 5.71.

Consider `COc1cc(-c2nnc(SCC(=O)Nc3ccc(N(C)C)cc3)n2N)cc(OC)c1OC`, for which the pIC50 was 4.62 in the test with HeLa [1], under 4.00 with HCT-116, under 4.00 in the test on MCF7 and 4.37 in the test with HT-29.

As to `COc1ccc(NC(=O)CSc2nnc(-c3cc(OC)c(OC)c(OC)c3)n2-n2cccc2)cc1`, the pIC50 in the test with HeLa [1], in the test on HCT-116, with MCF7 and with HT-29 was under 4.00 in each case.

`COc1ccccc1NC(=O)CSc1nnc(-c2cc(OC)c(OC)c(OC)c2)n1N`: the pIC50 was 6.80 in the test with HeLa [1]; 4.08 with HCT-116; under 4.00 in the test with MCF7; under 4.00 with HEK293; 6.89 in the test with HT-29. For the same compound, the inhibition against Tubulin (Homo sapiens) came out at 25%.

As to `COc1cc(-c2nnc(SCC(=O)Nc3ccc(C)cc3)[nH]2)cc(OC)c1OC`, the pIC50 in the test with HeLa [1], in the test with HCT-116, in the test on MCF7 and in the test on HT-29 was under 4.00 each time.

Regarding `COc1ccc(NC(=O)CSc2nnc(-c3cc(OC)c(OC)c(OC)c3)n2-n2cccc2)cc1OC`, the pIC50 in the test on HeLa [1], in the test on HCT-116, in the test with MCF7 and in the test with HT-29 was under 4.00 throughout.

Regarding `COc1cc(-c2nnc(SCC(=O)Nc3ccc(C)cc3)n2N)cc(OC)c1OC`, the pIC50 is 5.79 in the test on HeLa [1], 5.23 on Tubulin, 4.57 with MCF7 and 6.09 with HT-29. On Tubulin (Homo sapiens), this compound displayed an inhibition of 55%.

As for `COc1cc(-c2nnc(SCC(=O)Nc3cccc(C)c3)n2N)cc(OC)c1OC`, the pIC50 in the test on HeLa [1] was 5.53; in the test on HCT-116, under 4.00; in the test with MCF7, 4.33; in the test with HT-29 it was 5.31. The compound also came in with an inhibition at Tubulin (Homo sapiens) of 25%.

For `COc1cc(-c2nnc(SCC(=O)Nc3ccc(C)c(C)c3)n2N)cc(OC)c1OC`, the pIC50 is 6.06 with HeLa [1], under 4.00 in the test with HCT-116, under 4.00 in the test on MCF7 and 5.92 in the test on HT-29. This compound also had an inhibition against Tubulin (Homo sapiens) of 18%.

For `COc1cc(-c2nnc(SCC(=O)N(C)c3ccc(C)cc3)n2N)cc(OC)c1OC`, the pIC50 is 4.67 in the test on HeLa [1], under 4.00 with HCT-116, under 4.00 in the test on MCF7 and under 4.00 in the test on HT-29. Also, on Tubulin (Homo sapiens), the inhibition turned out to be 21%.

As for `COc1ccc(NC(=O)CSc2nnc(-c3cc(OC)c(OC)c(OC)c3)[nH]2)cc1O`, the pIC50 in the test on HeLa [1], in the test with HCT-116, with MCF7 and with HT-29 was under 4.00 throughout.

Take `CCc1ccc(NC(=O)CSc2nnc(-c3cc(OC)c(OC)c(OC)c3)n2N)cc1`: the Activity in the test on HeLa [2] is 54.77%; in the test on HeLa [3], 25.35%; with HeLa [4], “Dose-dependent effect”; with HeLa [5], 27.3%; with HeLa [6], 43.23%; with HeLa [7], 2%. Besides, the Activity with HeLa [8] amounted to 47.35%. The pIC50 with HeLa [1] was 7.30; in the test on HCT-116 it was 4.15; in the test with MCF7, 4.60; in the test on HEK293, under 4.00; in the test on HT-29, 6.08. Moreover, on Tubulin (Homo sapiens), the inhibition worked out at 38%.

On to `COc1cc(-c2nnc(SCC(=O)Nc3ccc(C)cc3)n2-n2cccc2)cc(OC)c1OC`, for which the pIC50 is under 4.00 in the test with HeLa [1], 4.58 in the test with HCT-116, under 4.00 with MCF7 and 5.53 with HT-29. Moreover, the inhibition against Tubulin (Homo sapiens) stood at 17%.

On to `COc1cc(-c2nnc(SCC(=O)Nc3ccc(C(C)C)cc3)n2N)cc(OC)c1OC`, for which the pIC50 in the test with HeLa [1] was 4.86; in the test on HCT-116 it was 4.13; in the test on MCF7, under 4.00; with HT-29, under 4.00.

With `COc1cc(-c2nnc(SCC(=O)Nc3ccc(N4CCCCC4)cc3)n2N)cc(OC)c1OC`, the pIC50 in the test with HeLa [1] was 4.26; in the test on HCT-116, under 4.00; in the test with MCF7, under 4.00; in the test on HT-29 it was 4.12.

In the case of `CCCc1ccc(NC(=O)CSc2nnc(-c3cc(OC)c(OC)c(OC)c3)[nH]2)cc1`, the pIC50 in the test with HeLa [1], in the test with HCT-116, in the test on MCF7 and in the test with HT-29 was under 4.00 in each case.

With `CCCc1ccc(NC(=O)CSc2nnc(-c3cc(OC)c(OC)c(OC)c3)n2N)cc1`, the pIC50 in the test with HeLa [1] is 4.73; in the test on HCT-116, 4.38; with MCF7, 4.38; in the test with HT-29 it was 4.29. The inhibition on Tubulin (Homo sapiens) turned out to be 19%.

Turning to `COc1cc(-c2nnc(SCC(=O)NC3CCCCC3)n2N)cc(OC)c1OC`, the pIC50 is 4.22 with HeLa [1], under 4.00 with HCT-116, 4.09 in the test on MCF7 and under 4.00 with HT-29.

Consider `COc1cc(-c2nnc(SCC(=O)c3ccc(Cl)cc3)n2-n2cccc2)cc(OC)c1OC`, for which the pIC50 with HeLa [1], with HCT-116, in the test with MCF7 and with HT-29 was under 4.00 each time.

As to `COc1ccc(NC(=O)CSc2nnc(-c3cc(OC)c(OC)c(OC)c3)n2N)cc1O`, the pIC50 is 4.46 in the test on HeLa [1], under 4.00 in the test on HCT-116, under 4.00 in the test with MCF7 and under 4.00 in the test on HT-29.

(Values after ChEMBL document CHEMBL4308874, “Discovery and optimization of 3,4,5-trimethoxyphenyl substituted triazolylthioacetamides as potent tubulin polymerization inhibitors” (Bioorg Med Chem Lett, 2019).)
